The source of these data is publication PMC6047365 (Biochemistry and Biophysics Reports, 2018).

Where two headings read alike, the source gives them in different places.

The test system of one data set is JEV RNA replication. As to the kind of experiment: JEV replicon Firefly luciferase. In kind it is cell-based. Conditions: Japanese encephalitis virus, 72 h, read-out: EC50 JEV. The procedure, abridged:
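JEV replicon cells (BHKMuarPACLuc rep, maintained with puromycin 10 μg/ml) were seeded at 1×10^5 per well in triplicate. They were treated with several concentrations of test compound for 72 h, then firefly luciferase was measured. Activity was expressed relative to untreated cells (100%), mean±SD of triplicates, and EC50 was derived.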
In general terms: Replicon systems follow genome replication, usually without infectious particles.

Data set [1] deals with HCV RNA replication. Conditions: read-out: EC50 HCV (HuH-7), HuH-7 cell-derived assays, cited from earlier work.
The nature of data set [2]: CellTiter 96 AQueous one solution cell proliferation assay. In kind it is cell-based. Conditions: human, PLC/PRF/5 cells. The procedure, abridged: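 PLC/PRF/5 cells seeded at 2.5×10^4 per well in triplicate and exposed to several concentrations of test compound for 72 h. Viability was read by the CellTiter 96 AQueous one solution assay. Values were taken relative to untreated cells (100%), given as mean±SD of triplicates, and CC50 was derived from the curves.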

In the next data set the test system is HEV RNA replication. As to the kind of experiment: HEV/NanoLuc luciferase. Format: cell-based. Conditions: Hepatitis E virus, PLC-PRF-5, 72 h, read-out: EC50 HEV. The procedure, abridged: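 HEV replicon RNA was electroporated into PLC/PRF/5 cells, which were plated at 2.5×10^4 per well in triplicate. Cells were treated with several concentrations of test compound for 72 h, and NanoLuc was read by Nano-Glo. Signal was taken relative to untreated cells (100%), mean±SD of triplicates, and EC50 was derived.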

Another data set has as its system DENV RNA replication. As to the kind of experiment: DENV/Gaussia luciferase. Format: cell-based. Conditions: Dengue virus, BHK-21, 72 h, read-out: EC50 DENV. The procedure, abridged:
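BHK-21 cells were seeded at 1×10^4 per well in triplicate and transfected with the DENV replicon plasmid DGL2. At 24 h post-transfection they were treated with several concentrations of test compound for 72 h, then Gaussia luciferase was measured. Signal was expressed relative to untreated cells (100%), mean±SD of triplicates, and EC50 was derived.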

In a further data set the test system is Li23. Conditions: read-out: CC50 HCV (Li23), Li23 cell-derived assays, cited from earlier work.
The conditions of data set [3]: compared with N-89; ref [3]; cited from earlier work.
The test system of data set [4] is HCV RNA replication. Conditions: read-out: EC50 HCV (Li23), Li23 cell-derived assays, cited from earlier work.
The next data set relates to HBV/NL virus entry. As to the kind of experiment: HBV/NL reporter assay, entry step. Format: cell-based, hepatitis B virus. Conditions: HBV/NL-infected HepG2/NTCPmyc cells, NL activity. The procedure, abridged:
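Reporter HBV/NL virus came from supernatant of HepG2 cells cotransfected with pUC1.2HBV/NL and pUC1.2HBVΔε. HepG2/NTCPmyc cells were infected at 10–100 genome equivalents with 4% PEG8000 and 2% DMSO overnight, with test compound applied per the entry-step schedule. NanoLuc activity was read with Nano-Glo, relative to untreated cells (100%), mean±SD of triplicates. P was computed vs. untreated.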
In general terms: Reporter assays use an easily measured gene product as a stand-in for the process of interest.

Data set [5] concerns HBV/NL, covalently closed circular DNA formation to translation of viral mRNAs. As to the kind of experiment: HBV/NL reporter assay, after entry to translation steps. Conditions: HBV/NL-infected HepG2/NTCPmyc cells, NL activity. In kind it is cell-based, hepatitis B virus.
The nature of data set [6]: Cell count after trypan blue dye treatment. In kind it is cell-based. Conditions: human, HepG2/NTCP cells.
In the next data set the test system is HuH-7. Conditions: read-out: CC50 HCV (HuH-7), HuH-7 cell-derived assays, cited from earlier work.
Another data set deals with HBV. As to the kind of experiment: HBV replication assay. Conditions: Hepatitis B virus, HepG2, read-out: EC50 HBV. In kind it is cell-based. The procedure, abridged:
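Inoculum was HBV from HepG2.2.15 supernatant, given at 1000 genome equivalents/cell in medium with 4% PEG8000 and 2% DMSO for 24 h. Medium was then replaced and cells were cultured 8 days. Cellular DNA was extracted and HBV DNA quantified by real-time qPCR. Results were taken relative to untreated cells (100%), mean±SD of triplicates.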

As a reminder, the EC50 is the concentration that produces a half-maximal response. In general, CC50 refers to the concentration that lowers cell viability or growth by half. `OCCCCCCC1COOC2(CCCCCCCCCCC2)OOC1` [N-251, 6-(1,2,6,7-tetraoxaspiro[7.11]nonadec-4-yl)hexan-1-ol]: the EC50 was 15 µM in the data set with JEV RNA replication; 0.14 to 0.98 µM with HCV RNA replication [1] (ref Ueda et al. [4]); 13 µM in the data set with HEV RNA replication; 6.5 µM in the data set with DENV RNA replication; 0.059 to 0.29 µM with HCV RNA replication [4] (ref Ueda et al. [4]); 1.9 µM with HBV. Also, the CC50 at 72 h in data set [2] stood at 56 µM. Also, the results for the CC50 with Li23 (ref Ueda et al. [4]) and with HuH-7 (ref Ueda et al. [4]) were 1.1 to 2.8 µM and 0.49 to 3.8 µM, respectively. Also, the Water solubility entry in data set [3] is recorded as “higher water solubility than N-89”. Further, in the data set with HBV/NL virus entry, the “Effect on the process of virus entry” value is “did not prevent the process of virus entry”. In addition, the “Effect on the process of covalently closed circular DNA formation to translation of viral mRNAs” value in data set [5] is “not inhibited”. This compound gave a cytotoxic concentration (CC50) at 9 days in [6] of 16 µM.
As to `NC(=O)c1ncn([C@@H]2O[C@H](CO)[C@@H](O)[C@H]2O)n1` [RBV, Ribavirin, reference compound], the EC50 in the data set with JEV RNA replication was 22 µM; in the data set with HCV RNA replication [1] (ref Mori et al. [16]), more than 100 µM; in the data set on HEV RNA replication it was 19 µM; with DENV RNA replication, 15 µM; with HCV RNA replication [4] (ref Mori et al. [16]), 8.7 to 15.9 µM; with HBV, more than 100 µM. Moreover, in data set [2], the 50% cytotoxic concentration (CC50) at 72 h was more than 100 µM. The CC50 in the data set on Li23 (ref Mori et al. [16]) and in the data set with HuH-7 (ref Mori et al. [16]) was more than 100 µM throughout. For the same compound, the CC50 at 9 days in data set [6] was more than 100 µM.
